Converted amounts (≈) assume the structure as drawn.
How the values were obtained:
Format in all cases: functional
Prevotella bivia [1] = assay: Antimicrobial activity against slow growing colonies of Prevotella bivia LBN 334 deficient in nim gene assessed as inhibition of growth at 48 hrs by agar dilution method; details: LBN 334, 48 h
In short: (§1)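 Slowly growing colonies inside the Etest inhibition zone, seen after prolonged incubation (an additional 72 h after the 48 h reading), were subcultured without antibiotic. They were then retested for metronidazole MIC by agar dilution on supplemented brucella blood agar under anaerobic conditions.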

Prevotella bivia [2] = assay: Antimicrobial activity against Prevotella bivia LBP 69 deficient in nim gene assessed as inhibition of growth at 48 hrs by agar dilution method; details: LBP 69, 48 h
In short: (§2)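 Metronidazole MIC by agar dilution (CLSI M11-A7) on brucella agar with 5% sheep blood, hemin and vitamin K1. Plates were read after 48 h at 35°C under anaerobic conditions. Susceptible was MIC ≤ 4 μg/ml and resistant MIC ≥ 8 μg/ml (EUCAST). B. fragilis ATCC 25285T and B. thetaiotaomicron ATCC 29741 were run as controls. Duplicate assays.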

Prevotella bivia [3] = assay: Antimicrobial activity against Prevotella bivia LBN 464 deficient in nim gene assessed as inhibition of growth at 48 hrs by agar dilution method; details: LBN 464, 48 h; in short: as §2
Prevotella baroniae [4] = assay: Antimicrobial activity against Prevotella baroniae DSM 16972T expressing nimI gene assessed as inhibition of growth after three consecutive subcultures on compound free medium by agar dilution method; details: Segatella baroniae
In short: (§3)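 Stability of induced resistance: metronidazole-selected isolates were subcultured three consecutive times on drug-free brucella blood agar (5% sheep blood, hemin, vitamin K1) under anaerobic conditions, then MIC was redetermined by CLSI agar dilution. Resistance was called stable if the MIC held within ±1 dilution. Duplicate experiments.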

Prevotella bivia [5] = assay: Antimicrobial activity against Prevotella bivia LBN 336 deficient in nim gene assessed as inhibition of growth at 48 hrs by agar dilution method; details: LBN 336, 48 h; in short: as §2
Prevotella baroniae [6] = assay: Antimicrobial activity against Prevotella baroniae LBN 430 expressing nim gene assessed as inhibition of growth at 48 hrs by agar dilution method; details: Segatella baroniae, LBN 430, 48 h; in short: as §2
Prevotella nanceiensis [7] = assay: Antimicrobial activity against Prevotella nanceiensis LBN 410 deficient in nimI gene assessed as inhibition of growth after several passages on plates containing increasing concentration of compound by agar dilution method; details: Hoylesella nanceiensis
In short: (§4)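 Induction of metronidazole resistance: bacterial suspensions inoculated onto brucella blood agar (5% sheep blood, hemin, vitamin K1) containing metronidazole at increasing concentrations, grown anaerobically at 37°C. Colonies growing at the highest concentration were retested for MIC by CLSI agar dilution on the same agar. Duplicate experiments.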

Prevotella nanceiensis [8] = assay: Antimicrobial activity against Prevotella nanceiensis LBN 293b deficient in nimI gene assessed as inhibition of growth after several passages on plates containing increasing concentration of compound by agar dilution method; details: Hoylesella nanceiensis; in short: as §4
Prevotella bivia [9] = assay: Antimicrobial activity against Prevotella bivia LBN 330 deficient in nim gene assessed as inhibition of growth at 48 hrs by agar dilution method; details: LBN 330, 48 h; in short: as §2
Prevotella nanceiensis [10] = assay: Antimicrobial activity against Prevotella nanceiensis LBN 297 deficient in nim gene assessed as inhibition of growth at 48 hrs by agar dilution method; details: Hoylesella nanceiensis, LBN 297, 48 h; in short: as §2
Prevotella nanceiensis [11] = assay: Antimicrobial activity against Prevotella nanceiensis LBN 410 deficient in nim gene assessed as inhibition of growth at 48 hrs by agar dilution method; details: Hoylesella nanceiensis, LBN 410, 48 h; in short: as §2
Prevotella bivia [12] = assay: Antimicrobial activity against slow growing colonies of Prevotella bivia LBN 350 deficient in nim gene assessed as inhibition of growth at 48 hrs by agar dilution method; details: LBN 350, 48 h; in short: as §1
Prevotella nanceiensis [13] = assay: Antimicrobial activity against Prevotella nanceiensis LBN 293b deficient in nim gene assessed as inhibition of growth at 48 hrs by agar dilution method; details: Hoylesella nanceiensis; in short: as §2
Prevotella buccae = assay: Antimicrobial activity against Prevotella buccae LBN 465 deficient in nimI gene assessed as inhibition of growth at 48 hrs by agar dilution method; details: Segatella buccae, LBN 465, 48 h
In short: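 Agar dilution MIC on brucella agar with 5% sheep blood, hemin and vitamin K1, following CLSI M11-A7. Plates read after 48 h at 35°C under anaerobic conditions, with B. fragilis ATCC 25285T and B. thetaiotaomicron ATCC 29741 as controls. Assays in duplicate. Isolates kept at −80°C in brucella broth with 15% glycerol. Interpretation used EUCAST breakpoints (S ≤4, R ≥8 μg/ml).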

Prevotella bivia [14] = assay: Antimicrobial activity against Prevotella bivia LBN 374 deficient in nim gene assessed as inhibition of growth at 48 hrs by agar dilution method; details: LBN 374, 48 h; in short: as §2
Prevotella bivia [15] = assay: Antimicrobial activity against Prevotella bivia LBN 332 deficient in nimI gene assessed as inhibition of growth after three consecutive subcultures on compound free medium by agar dilution method; in short: as §3

Cc1ncc([N+](=O)[O-])n1CCO [METRONIDAZOLE]
MIC (Prevotella bivia [1]): 16 µg/mL (≈ 93.5 µM) | MIC (Prevotella bivia [2]): 2 µg/mL (≈ 11.7 µM) | MIC (Prevotella bivia [3]): 8 µg/mL (≈ 46.7 µM) | MIC (Prevotella baroniae [4]): 16 µg/mL (≈ 93.5 µM) | MIC (Prevotella bivia [5]): 2 µg/mL (≈ 11.7 µM) | MIC (Prevotella baroniae [6]): 4 µg/mL (≈ 23.4 µM) | MIC (Prevotella nanceiensis [7]): 256 µg/mL (≈ 1500 µM) | MIC (Prevotella nanceiensis [8]): 256 µg/mL (≈ 1500 µM) | MIC (Prevotella bivia [9]): 2 µg/mL (≈ 11.7 µM) | MIC (Prevotella nanceiensis [10]): 2 µg/mL (≈ 11.7 µM) | MIC (Prevotella nanceiensis [11]): 1 µg/mL (≈ 5.84 µM) | MIC (Prevotella bivia [12]): 16 µg/mL (≈ 93.5 µM) | MIC (Prevotella nanceiensis [13]): 2 µg/mL (≈ 11.7 µM) | MIC (Prevotella buccae): 0.5 µg/mL (≈ 2.92 µM) | MIC (Prevotella bivia [14]): 2 µg/mL (≈ 11.7 µM) | MIC (Prevotella bivia [15]): > 256 µg/mL

Source: ChEMBL document CHEMBL1212735, “Metronidazole resistance in Prevotella spp. and description of a new nim gene in Prevotella baroniae” (2010)
